S100A4 MyoIIA: inhibitors of human S100A4 binding to myosin IIA peptide. S100A4/TAMRA-MyoIIA peptide fluorescence polarization. 0.14% of 360,000 active. inhibition, % at 10.7 µM;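 active means mean inhibition of at least 70% across replicates, with every replicate also reaching that level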
Target sequence (P26447 whole entry, looked up): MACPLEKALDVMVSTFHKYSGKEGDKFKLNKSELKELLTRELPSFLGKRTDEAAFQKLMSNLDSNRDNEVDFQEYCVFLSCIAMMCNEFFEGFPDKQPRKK
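Material: human S100A4 monomer with TAMRA-labelled myosin IIA peptide; buffer or medium: HEPES pH 7.2 with CaCl2, KCl, NaCl, DTT, Triton; compound dosing: one concentration per compound; schedule: 5 min incubation before reading; benchmarks: neutral control DMSO, positive control TFP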
RAD54 branch: RAD54 (human) branch migration inhibition; Q92698; inhibition, % at 10.4 µM; RAD54 Holliday junction branch migration, FAM/BHQ fluorescence; 0.14% of 360,000 active;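 active means mean normalized replicate activity at least 40 and at least half of replicates scoring 40 or more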;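 further: inhibitors cause a drop in the FAM fluorescence signal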
dFosB act: activators of mouse delta FosB homodimer; activation, % at 25 µM; purified delta FosB, TAMRA-CDK5 oligo fluorescence polarization; percent of positive-control signal above neutral wells; P13346; 0.99% of 340,000 active;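 active means mean activation above about 17%, with every replicate also reaching it, limit read from the data, passing the limit was not always enough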
Target sequence (P13346 whole entry, looked up): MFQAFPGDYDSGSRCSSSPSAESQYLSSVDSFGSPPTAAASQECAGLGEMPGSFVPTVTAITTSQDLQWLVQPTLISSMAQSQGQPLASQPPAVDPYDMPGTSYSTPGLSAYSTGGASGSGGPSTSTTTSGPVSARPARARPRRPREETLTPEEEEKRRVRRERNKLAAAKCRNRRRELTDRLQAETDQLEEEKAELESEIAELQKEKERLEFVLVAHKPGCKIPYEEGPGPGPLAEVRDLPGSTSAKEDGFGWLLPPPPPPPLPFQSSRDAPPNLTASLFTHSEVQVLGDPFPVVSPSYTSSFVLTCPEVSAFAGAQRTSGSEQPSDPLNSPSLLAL
SR-BI DiI inh: inhibitors of mouse SR-BI mediated HDL lipid uptake | AID 488896 | ldlA[mSR-BI] CHO cells, DiI-HDL uptake fluorescence, 3 h | 0.96% of 320,000 active | inhibition, % at 12.5 µM | Q61009;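 active means mean replicate inhibition of at least 70% and a set share of replicates each scoring 70 or more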
SR-BI DiI-HDL act: enhances SR-BI lipid uptake from DiI-HDL. activation, % at 12.5 µM. AID 504775. CHO ldlA[mSR-BI] cells, DiI-HDL uptake fluorescence, 3 h; 100 = double the neutral-control signal. 0.096% of 320,000 active;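 active means mean replicate activation of at least 60% and every replicate at or above 60%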
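Assay system: LDL receptor-deficient CHO ldlA cells overexpressing murine SR-BI / Medium: BSA-supplemented, HEPES-buffered Ham's F12, pH 7.4 / Probe or stimulus: DiI-labelled HDL at 10 µg/mL final / Timing: compound with DiI-HDL co-incubation, 3 h at 37 °C / Technique: bottom-read cell fluorescence after medium removal, ex 550/em 595 nm / Measure: HDL uptake via cellular fluorescence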
PvdQ acylase: P. aeruginosa PvdQ acylase inhibition. purified PvdQ acylase, fluorescence plate reader. inhibition, % at 10 µM. 0.063% of 340,000 active; in the data active means inhibition above about 30%, passing the limit was not always enough
Hits are given with their value; 0 = inactive; - = no result shown. Only some compounds are listed: those with a hit (about 1.6% of all), similar ones and a draw of the others.

SMILES | S100A4 MyoIIA | RAD54 branch | dFosB act | SR-BI DiI inh | SR-BI DiI-HDL act | PvdQ acylase
COc1cc(NC(=O)c2ccc(Br)o2)ccc1NC(=O)C(C)C | - | 0 | 0 | 71 | 0 | 0
CC(C)C#Cc1ccc2c(c1)O[C@H](CN(C)Cc1ccncc1)[C@H](C)CN([C@@H](C)CO)S2(=O)=O | - | 0 | - | - | - | -
CCCOc1ccc(-c2c(C(=O)N/N=C/c3ccsc3)nnn2-c2nonc2N)cc1 | 0 | 0 | 20.3 | 0 | 0 | 0
CCOc1ccc(-c2cc3cc(OC)c(OC)cc3c(C)n2)cc1 | 0 | 0 | 0 | 74 | 0 | 0
CCOc1ccc(NC(=O)CN(C)C(=O)c2cc([N+](=O)[O-])ccc2Sc2ccccc2)cc1OCC | 0 | 0 | 0 | 76.7 | 0 | 0
C[C@H](CO)N1C[C@H](C)[C@@H](CN(C)C(=O)Nc2cccc3ccccc23)Oc2ccc(NS(=O)(=O)c3cn(C)cn3)cc2CC1=O | 0 | 0 | - | - | - | -
COC(=O)[C@H]1[C@H](CO)[C@H]2Cn3c(ccc(-c4ccccc4F)c3=O)[C@H]2N1CC1CCCC1 | 0 | 0 | - | - | - | -
O=C(c1ccccn1)N1CC(=O)N2[C@@H](CO)[C@@H](c3ccc(C#CCc4ccccc4)cc3)[C@@H]2C1 | 0 | - | - | - | - | -
CCOc1ccccc1CNC(=O)c1cc2occc2n1C | 183.4 | 0 | 0 | - | - | 0
CCOC(=O)c1sc(NC(=O)CCN2C(=O)c3ccccc3C2=O)c(C(=O)OCC)c1C | 0 | - | 0 | 0 | 0 | 0
COc1cc(C(=O)Oc2cccc(/C=N/NC(=O)c3cc(C)[nH]n3)c2)cc(OC)c1OC | 0 | 0 | 0 | - | - | 0
Cc1ccc(NC(=O)c2nnn(CC(=O)Nc3ccccc3)c2N)cc1C | - | 0 | 0 | 0 | 0 | 0
CC(C)OC(=O)c1c(NC(=O)Cn2cnc([N+](=O)[O-])n2)sc2c1CCCC2 | - | 0 | 0 | 75 | - | 0
CC1(C)CC(=O)c2c(O)cc(OCC(=O)N3CCN(c4ccc(F)cc4)CC3)cc2O1 | 0 | 0 | 0 | 80 | 0 | 0
Cn1ncc(C(=O)Nc2ccc(OC(F)(F)F)cc2)c1-n1cccc1 | 0 | 0 | 0 | 0 | 0 | 0
CNC[C@H]1Oc2ccc(NC(=O)CCC(F)(F)F)cc2CC(=O)N([C@@H](C)CO)C[C@H]1C | 0 | 0 | - | - | - | -
CS(=O)(=O)Nc1ccc2c(c1)[C@@H]1C[C@@H](CC(=O)N3CCOCC3)O[C@@H](CO)[C@@H]1O2 | 0 | 0 | - | - | - | -
CCN(CC(=O)Nc1c(F)cccc1F)C(=O)CNC(=O)c1cccs1 | 87 | 0 | 0 | 0 | 0 | 0
COc1ccc(/C(C)=N/Nc2ncc(Cl)cc2Cl)c(O)c1 | 0 | - | 0 | 106 | 0 | 0
C[C@H]1CN([C@@H](C)CO)S(=O)(=O)c2ccc(C#CC(C)(C)O)cc2O[C@H]1CN(C)C | 0 | 0 | - | - | - | -
CCC(CC)c1nnc(NC(=O)c2cccc(S(=O)(=O)N3CCc4ccccc43)c2)s1 | 0 | 0 | 0 | 0 | 0 | 0
CC=Cc1ccc2n(c1=O)C[C@H]1[C@H](CO)[C@@H](C(=O)N[C@@H](C)c3ccccc3)[C@@H]2N1Cc1ccccc1 (mixture of isomers) | 0 | - | - | - | - | -
CO[C@H]1CN(C)C(=O)c2ccc(NC(=O)C3CCC3)cc2OC[C@@H](C)N(C(=O)CN(C)C)C[C@@H]1C | - | 0 | - | - | - | -
CCOc1ccc(-c2cn3ccccc3n2)cc1 | 0 | - | 0 | 0 | 0 | 49.9
O=C(CCN1CCCCC1)N[C@H]1CC[C@H](CCn2cc(-c3ccccc3)nn2)O[C@@H]1CO | 124.2 | 0 | - | - | - | -
SMILES | S100A4 MyoIIA | RAD54 branch | dFosB act | SR-BI DiI inh | SR-BI DiI-HDL act | PvdQ acylase
CCN(CC(=O)NCc1ccc(F)cc1)C(=O)/C=C/c1ccc(S(=O)(=O)N(CC)CC)cc1 | 0 | 0 | 0 | 76 | 0 | 0
CCOC(=O)c1ccc(N2Cc3ccccc3C2=NC(=O)c2cccc([N+](=O)[O-])c2)cc1 | 0 | - | 0 | - | - | 45
COC(=O)Cn1c2ccccc2c2nc3ccccc3nc21 | 0 | 0 | 0 | 98 | 0 | 0
CO[C@H]1O[C@H](CO)[C@@H](OC(=O)Nc2cccc(F)c2)[C@H](OC(=O)Nc2ccccc2)[C@@H]1OC(=O)Nc1ccccc1 | 0 | - | - | - | - | -
Cc1c(C)n(C)c2ccc(C(=O)NCCCN3CCCC3)cc12 | 0 | 0 | 0 | 0 | - | 0
Cc1cc(NC(=O)c2cccnc2Cl)ccc1NC(=O)c1cc2ccccc2o1 | 0 | 0 | 0 | 77 | 0 | 0

From PubChem BioAssay
